# Data as given in ChEMBL document CHEMBL4651341, “The discovery of a novel series of compounds with single-dose efficacy against juvenile and adult Schistosoma species” (PLoS Negl Trop Dis, 2021).
# Tests used:
# [1] = Partition coefficient of compound between n-octanol and PBS (pH7.4); type: physicochemical; settings: octanol/water, pH 7.4
# How it was run: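 Shake-flask method using octanol and PBS pH 7.4, each pre-saturated with the other. Compound was shaken 2 h at 850 rpm, 25 °C, then the phases were separated by centrifugation and both layers diluted and analysed by LC-MS/MS. LogD = log(octanol AUC × relative dilution / buffer AUC).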
# [2] = Solubility at 25 degC of compound (diluted from DMSO) in PBS at pH 7.4 determined after 24h (1h sonication, 22h shaking, 1h sonication) by LCMS/MS; type: physicochemical
# Schistosoma mansoni [3] = assay: (§1) Concentration required to kill 50% of 42 day old worms 5 days after drug treatment.; type: functional, organism-based; settings: Puerto Rican, 120 h
# How it was run: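 Adult S. mansoni were perfused from CD1 mice 6 weeks post-infection and washed. They were cultured 3 pairs per well in 1 mL DMEM with 2 mM glutamine, penicillin/streptomycin and 10% FCS […] at 37 °C, 5% CO2. Viability of individual worms was scored on day 5 (120 h).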
# Schistosoma mansoni [4] = assay: Concentration required to kill 50% of 21 day old worms 5 days after drug treatment.; type: functional, organism-based; settings: Puerto Rican, 120 h
# How it was run: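 Juvenile S. mansoni (Puerto Rican strain) were perfused from CD1 mice 3 weeks post-infection and washed. They were cultured 6–8 per well in 200 µL DMEM with 2 mM glutamine, penicillin/streptomycin and 10% FCS at 37 °C, 5% CO2. Viability of individual worms was scored on day 5 after dosing (120 h).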
# [5] = Concentration required to kill 50% MRC-5 cells as detected by Alamar blue staining; type: toxicity, cell-based, MRC5; settings: homo sapiens, read-out: TC50 (the source's name)
# [6] = Concentration required to kill 50% MRC5 cells as detected by Alamar blue staining; settings: homo sapiens, read-out: TC50 (the source's name)
# [7] = Mean oral bioavailability in Swiss albino male mice at […] per compound (administered in a mixture of 5 compounds to 3 mice) assessed by LCMS/MS.; also: dose 2.5 mg/kg; type: ADME, organism-based; settings: male, Swiss albino, mouse, in vivo, read-out: Bioavailability
# [8] = Mean AUC inf in Swiss albino male mice at 1 mg/kg per compound (administered iv in a mixture of 5 compounds to 3 mice) assessed by LCMS/MS.; type: ADME, organism-based; settings: male, Swiss albino, mouse, in vivo
# How it was run: (§2)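 Male Swiss albino mice (~30 g), 3 per experiment, mostly dosed as mixtures of 5 compounds iv via the lateral tail vein. Vehicle: 10% DMSO/90% 50 mM Na2HPO4 with 0.5% Tween-80. Blood sampled at 5, 15, 30 min and 1, 2, 4, 8, 24 h. Plasma stored at −20 °C and quantified by LC-MS after acetonitrile precipitation.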
# [9] = Mean observed clearance in Swiss albino male mice at 1 mg/kg per compound (administered iv in a mixture of 5 compounds to 3 mice) assessed by LCMS/MS.; type: ADME, organism-based; settings: male, Swiss albino, mouse, in vivo, read-out: Clearance (converted); how it was run: as §2
# [10] = Mean volume of distribution at steady state in Swiss albino male mice at 1 mg/kg per compound (administered iv in a mixture of 5 compounds to 3 mice) assessed by LCMS/MS.; type: ADME, organism-based; settings: mouse, in vivo, read-out: Volume
# How it was run: (§3)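 Male Swiss albino mice (~30 g), 3 per experiment, mostly dosed as mixtures of 5 compounds iv via the lateral tail vein. Vehicle: 10% DMSO/90% 50 mM Na2HPO4 with 0.5% Tween-80. Plasma stored at −20 °C and quantified by LC-MS after acetonitrile precipitation.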
# [11] = Mean half-life in Swiss albino male mice at 1 mg/kg per compound (administered iv in a mixture of 5 compounds to 3 mice) assessed by LCMS/MS.; type: ADME, organism-based; settings: mouse, in vivo; how it was run: as §3
# [12] = Mean plasma concentration at 24h in Swiss albino male mice at […] per compound (administered orally in a mixture of 5 compounds to 3 mice) assessed by LCMS/MS.; type: ADME, organism-based; settings: mouse, po
# [13] = Mean plasma concentration at 4h in Swiss albino male mice at […] per compound (administered orally in a mixture of 5 compounds to 3 mice) assessed by LCMS/MS.; type: ADME, organism-based; settings: mouse, po
# [14] = Mean time to peak plasma concentration in Swiss albino male mice at […] per compound (administered orally in a mixture of 5 compounds to 3 mice) assessed by LCMS/MS.; type: ADME, organism-based; settings: mouse, po
# [15] = Plasma protein binding determined at 10uM by LC-MS/MS.; type: ADME, cell-free
# How it was run: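 Equilibrium dialysis of plasma spiked at 10 µM (0.1% DMSO) against PBS pH 7.4, 6 h at 37 °C, duplicates. Both chambers analysed by LC-MS/MS after acetonitrile precipitation. % free = buffer/plasma area ratio; recovery also calculated.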
# [16] = Plasma protein binding determined at 1uM by LC-MS/MS.; type: ADME, cell-free
# [17] = Percentage of parent compound remaining after incubation for 30 minutes with cyropreserved mouse hepatocytes at a concentration of 1uM compound and […], determined by LCMS; type: ADME, tissue-based, Hepatocyte; settings: cryopreserved mouse hepatocytes, read-out: Stability
# How it was run: (§4)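 Compound was incubated at 1 µM final (2 µM working solution mixed 1:1 with hepatocyte suspension) in supplemented KHB pH 7.4. Conditions: 37 °C, 5% CO2, gentle mixing, duplicates. Reaction quenched with ice-cold acetonitrile containing standard; analysed by LC-MS/MS. % remaining = AUC at t / AUC at T0.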
# Schistosoma haematobium = assay: Concentration required to kill 50% of 84 day old worms 5 days after drug treatment.; type: functional, organism-based; settings: Egyptian, 120 h
# Schistosoma japonicum = assay: as §1; type: functional, organism-based; settings: Chinese, 120 h
# [18] = Concentration required to kill 50% HepG2 cells as detected by MTT staining; type: toxicity, cell-based; settings: homo sapiens, read-out: TC50 (the source's name)
# [19] = Plasma protein binding determined at 10uM by LC-MS/MS.; settings: human
# [20] = Percentage of parent compound remaining after incubation for 90 minutes with cyropreserved human hepatocytes at a concentration of 1uM compound and 1 million cells/uL, determined by LCMS/MS; type: ADME, tissue-based, Hepatocyte; settings: cryopreserved human hepatocytes, read-out: Stability; how it was run: as §4
# [21] = Percentage of parent compound remaining after incubation for 90 minutes with cyropreserved mouse hepatocytes at a concentration of 1uM compound and […], determined by LCMS; type: ADME, tissue-based, Hepatocyte; settings: cryopreserved mouse hepatocytes, read-out: Stability; how it was run: as §4
# [22] = Solubility at 25 degC of compound (diluted from DMSO) in FaSSIF at pH 6.5 (2.24 g/l of SIF powder [Na-taurocholate: 3.0mM, Lecithin:0.75mM, Pancreatin:10mg/ml], 0.42 g/l of NaOH, 4.4 g/l NaH₂PO₄ monobasic dihydrate, 6.19 g/l NaCl) determined after 24h (1h sonication, 22h shaking, 1h sonication) by LCMS/MS; type: physicochemical
# [23] = Solubility at 25 degC of compound (diluted from DMSO) in FeSSIF at pH 5.0 (11.2 g/l of SIF powder [Na-taurocholate: 15.0mM, Lecithin:3.75mM, Pancreatin:40mg/ml], 4.04 g/l of NaOH, 8.65 g/l Glacial Acetic Acid, 11.87 g/l NaCl) determined after 24h (1h sonication, 22h shaking, 1h sonication) by LCMS/MS; type: physicochemical
# [24] = Concentration of drug in plasma at 24h following oral drug adminstration at given dose. Determined by LCMS/MS; type: ADME, organism-based; settings: CD1, mouse
# How it was run: (§5)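 Plasma sampled from the mice of the efficacy experiments, each animal sampled once: one animal per group at 1, 4 and 8 h, two per group at 24 h. Plasma prepared by acetonitrile protein precipitation and analysed by LC-MS against a 10-point calibration line spiked in blank matrix, with QCs at three or more levels.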
# [25] = Concentration of drug in plasma at 4h following oral drug adminstration at given dose. Determined by LCMS/MS; type: ADME, organism-based; settings: CD1, mouse; how it was run: as §5
# Schistosoma mansoni [26] = assay: Percentage of worms remaining following treatment of female CD1 mice infected with S. mansoni worms (21 day old - juvenile or 42 day old - adult) with compound by oral gavage. Worms were recovered by portal perfusion with citrate saline 8-14 days post treatment and counted. Percentages are from a mean of 5 or 6 animals.; type: functional, Mus musculus; set-up: concentration or dose not given beside the values
# How it was run: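 Female CD1 mice were infected subcutaneously with 150 cercariae and treated at day 21 (juvenile) or day 42 (adult). Single oral gavage, or two doses 12 h apart, given in 7% Tween-80/3% ethanol/water (sonicated) or in 1:19 DMSO:corn oil. Controls received vehicle only. Worm recoveries are group means, n = 5–6.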
Compound,Lipophilicity [1],solubility kinetic at 24 h [2] [µM],bioavailability [7] [%],AUC(0-inf) [8] [ng·h/mL],clearance [9] [mL/min/kg],Vd [10] [L/kg],half-life [11] [min],concentration at 24 h [12] [ng/mL],concentration at 4 h [13] [ng/mL],Tmax [14] [min],Binding ([15]; mouse) [%],"remaining at 0.5 h, 1 µM [17] [%]",EC50 (Schistosoma mansoni [3]) [nM],EC50 (Schistosoma mansoni [4]) [nM],CC50 [5] [µM],CC50 [6] [µM],EC50 (Schistosoma haematobium) [nM],EC50 (Schistosoma japonicum) [nM],CC50 [18] [µM],Efficacy (Schistosoma mansoni [26]) [%],also measured
COc1ccc(-c2c(C(C)C)nc3cnc(-c4cccc(C(F)(F)F)c4)cn23)cc1O,3.63 =,2.11,7.84,105,79.2,5.13,115,0.1,3.5,15,99.93,36.2,< 82,65.9,21.9,–,61.2,85,> 11.1,–,Binding ([16]; human): 100%; Binding ([16]; mouse): 100%
CCc1nc2cnc(-c3ccc(F)c(C(F)(F)C(F)(F)F)c3)cn2c1-c1c(F)cc(O)cc1F,6.33 =,0.742,83.2,2210,3.82,7.32,1480,123,208,15,99.9935,–,9.11,13.6,–,–,–,–,7.23,49.1,"remaining at 1.5 h, 1 µM [20]: 41.7%; Binding ([15]; human): 99.9955%; remaining at 1.5 h, 1 µM [21]: 61.5%; solubility kinetic at 24 h [22]: 111 µM; solubility kinetic at 24 h [23]: 200 µM; concentration at 24 h [24]: 10.4 ng/mL; concentration at 4 h [25]: 104 ng/mL"
O=C(C1CCCCC1)N1CC(=O)N2CCc3ccccc3C2C1 (configuration not stated) [PRAZIQUANTEL],–,–,–,–,–,–,–,–,–,–,–,–,300,4700,> 50,–,84.4,161,–,79,–

# Further lines, with some results ahead:
Lipophilicity [1],solubility kinetic at 24 h [2] [µM],bioavailability [7] [%],AUC(0-inf) [8] [ng·h/mL],clearance [9] [mL/min/kg],Vd [10] [L/kg],half-life [11] [min],concentration at 24 h [12] [ng/mL],concentration at 4 h [13] [ng/mL],Tmax [14] [min],Binding ([15]; mouse) [%],"remaining at 0.5 h, 1 µM [17] [%]",Compound,EC50 (Schistosoma mansoni [3]) [nM],EC50 (Schistosoma mansoni [4]) [nM],CC50 [5] [µM],CC50 [6] [µM],EC50 (Schistosoma haematobium) [nM],EC50 (Schistosoma japonicum) [nM],CC50 [18] [µM],Efficacy (Schistosoma mansoni [26]) [%],also measured
3.62 =,0.383,–,–,–,–,–,–,–,–,–,–,CC(C)c1cccc(-c2cn3c(-c4ccc(O)cc4)cnc3cn2)c1,1340,1500,30,> 30,–,–,–,–,–
4.92 =,2.62,–,–,–,–,–,–,–,–,–,–,COc1ccc(-c2cnc3cnc(-c4cccc(C(C)C)c4)cn23)cc1OC,1340,2570,27.8,–,–,–,–,–,Binding [19]: 99.985%
3.56 =,2.29,–,–,–,–,–,–,–,–,–,26.4,COc1ccc(-c2cnc3cnc(-c4cccc(C(C)C)c4)cn23)cc1O,263,486,18.6,18.6,–,–,–,–,–
